Molecules are shown by their SMILES.

For data set [1], the system named is SKOV-3 cells. The experiment in a line: Cell growth inhibition. Format: cell-based. Particulars: Homo sapiens, SK-OV-3, 72 h, read-out: Cell growth inhibition (GI50). The method, boiled down:
(§1)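 Cells grown in RPMI 1640 with 10% FBS at 37 °C, 5% CO2. Seeded at 10,000 cells/well, held 24 h, then exposed to increasing concentrations of test compound for 72 h. Viability read by CellTiter-Glo luminescence and normalized to DMSO vehicle control to give GI50.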

The subject of data set [2] is Hsp90. The settings on record: cited from earlier work.
The subject of data set [3] is Akt. The experiment in a line: Akt client protein degradation by immunoblot in H1650 cells. Format: cell-based, human. Particulars: 10 μM (highest concentration tested), 6 h. In a few lines: (§2)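 H1650 cells were exposed to increasing concentrations of test compound for 6 h. They were lysed in RIPA buffer with protease inhibitors, protein was measured by BCA, and samples were run on 4–12% Bis-Tris SDS-PAGE and transferred to PVDF. Blots were probed with client-specific antibodies and detected by ECL. Bands were normalized to actin, and the fraction degraded was computed by densitometry against untreated samples.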
(Immunoblotting shows a protein as a band on a membrane.)

Data set [4] relates to Hsp90 in H1650 tumor xenografts. The experiment in a line: Hsp90 occupancy in H1650 tumor xenografts. Particulars: 100 mg/kg single dose. Format: in vivo, mice. The method, boiled down:
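Male athymic nude mice (6–8 weeks) carried flank xenografts from 1 × 10^7 H1650 cells. They received a single i.v. dose of test compound (100 mg/kg) and were sacrificed at time points from 1 to 48 h (n = 3; vehicle n = 2). Tumors were snap-frozen and powdered, and ~10 mg was homogenized in chilled binding buffer and clarified at 14,000 × g, 4 °C.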

Data set [5] in a line: Plasma and tumor PK in H1650 tumor-bearing mice. Format: in vivo. The method, boiled down:
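Nude mice bearing H1650 xenografts received a single i.v. dose of test compound (100 mg/kg). Plasma and tumors were collected at time points from 1 to 48 h (n = 3). Tumors were homogenized in ice-cold, nitrogen-sparged 1:1 acetonitrile : 150 mM citrate/EDTA/ascorbate, pH 3, then filtered and diluted 1:1 in citrate buffer with 25 ng/ml deuterated internal standard. Parent compound and two active metabolites were quantified by LC-MS/MS.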

The subject of data set [6] is H1650 cells. Description: Cell growth inhibition. Format: cell-based. Particulars: Homo sapiens, NCI-H1650, 72 h, read-out: Cell growth inhibition (GI50). In a few lines: as §1
Data set [7] deals with Hsp90 in H1650 cells. The experiment in a line: Hsp90 occupancy in H1650 cells. Particulars: read-out: Hsp90 occupancy (EC50); H1650, 6 h incubation. Format: cell-based, human. The method, boiled down:
(§3)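 Cells were grown to 95% confluency and treated with test compound (0.01–10 μM) for 6 h at 37 °C. They were washed in cold PBS and lysed by freeze/thaw in binding buffer (20 mM Hepes pH 7.3, KCl, MgCl, EDTA, TCEP). Unbound drug was removed on prechilled spin columns. […], with total Hsp90 quantified by immunoblot against recombinant α/β standards. Average of two experiments.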

The subject of data set [8] is Hsp90 in SKOV-3 cells. Description: Hsp90 occupancy in SKOV-3 cells. Format: cell-based, human. Particulars: read-out: Hsp90 occupancy (EC50); SKOV-3, 6 h incubation. The method, boiled down: as §3
Data set [9] relates to cRaf. The experiment in a line: cRaf client protein degradation by immunoblot in H1650 cells. Format: cell-based, human. Particulars: 10 μM (highest concentration tested), 6 h. In a few lines: as §2
The subject of data set [10] is mEGFR. The experiment in a line: mEGFR protein degradation in H1650 tumor xenografts. Format: in vivo, mice. The settings on record: 100 mg/kg single dose. The method, boiled down:
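Nude mice bearing H1650 flank xenografts received a single i.v. dose of test compound (100 mg/kg). They were sacrificed at time points from 1 to 48 h post dose (n = 3; vehicle n = 2). Tumors were snap-frozen in liquid nitrogen, stored at −80 °C, and EGFR protein levels in tumor tissue were assessed by immunoblot. Data are averages ± S.D.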

In data set [11] the test system is Hsp90 in H1975 cells. The experiment in a line: Hsp90 occupancy in H1975 cells. Format: cell-based, human. The settings on record: read-out: Hsp90 occupancy (EC50); H1975, 6 h incubation. In a few lines: as §3
Data set [12] concerns HER2. The experiment in a line: HER2 client protein degradation by immunoblot in H1650 cells. Format: cell-based, human. The method, boiled down: as §2
Data set [13] concerns RS4;11 cells. The experiment in a line: Cell growth inhibition. Format: cell-based. Particulars: Homo sapiens, RS4-11, 72 h, read-out: Cell growth inhibition (GI50). The method, boiled down:
as §1

In data set [14] the test system is Hsp90 in RS4;11 cells. Description: Hsp90 occupancy in RS4. Format: cell-based, human. Particulars: read-out: Hsp90 occupancy (EC50); RS4;11, 6 h incubation. The method, boiled down: as §3
The test system of data set [15] is mEGFR. The experiment in a line: mEGFR client protein degradation by immunoblot in H1650 cells. The settings on record: read-out: mEGFR degradation EC50, 6 h. Format: cell-based, human. The method, boiled down:
as §2

In data set [16] the test system is H1975 cells. The experiment in a line: Cell growth inhibition. Particulars: Homo sapiens, NCI-H1975, 72 h, read-out: Cell growth inhibition (GI50). Format: cell-based. The method, boiled down: as §1
The subject of data set [17] is Purified Hela Hsp90. Description: Dissociation of [3H]17-AAG from purified Hsp90. Format: binding, human.
Data set [18] deals with Purified Hela Hsp90. The experiment in a line: Association of [3H]17-AAG to purified Hsp90. Format: binding, human.
The subject of data set [19] is Hsp90 in SK-BR-3 lysates. Description: Dissociation of [3H]17-AAG from Hsp90 in SK-BR-3 lysates. Format: binding, human. Particulars: 4 °C.
The subject of data set [20] is Hsp90 in SK-BR-3 cell lysate. Description: Association of [3H]17-AAG to Hsp90 in SK-BR-3 lysate. Format: binding, human. The settings on record: 4 °C, 10 μM 17-AAG.

By GI50 is commonly meant the concentration at which growth is held to half of that of the control. As usually defined, the EC50 is the concentration that produces a half-maximal response. As for `C=CCNc1c(O)cc2c(O)c1C[C@@H](C)C[C@H](OC)[C@H](O)[C@@H](C)/C=C(\C)[C@H](OC(N)=O)[C@@H](OC)/C=C\C=C(/C)C(=O)N2` [IPI-504], the GI50 is 0.052 µM in data set [1], 0.037 µM in data set [6], 2 µM in data set [13] and 0.051 µM in data set [16]. In [2], the “affinity for Hsp90 higher than 17-AAG” value is reported as 50 fold. In data set [3], the Akt maximal degradation was ≤ 54%. For the same compound, the “time by which Hsp90 occupancy declined to background levels” value in data set [4] is listed as ≤ 48 h. In addition, in data set [4], the “time up to which significant Hsp90 occupancy was observed” value is “up to 12 h”. For the same compound, the “IPI-504 and its metabolites in plasma” value in [5] (24 h post dose, plasma) was “barely detectable”. Also, in data set [5] (36 h post dose, 100 mg/kg, tumor), the “IPI-504 and its metabolites in tumors” value was “high concentrations”. Besides, the “tumor PK concentrations of IPI-504” value in [5] (at 24 to 48 h, tumor) is ~1 µM. Besides, the EC50 in [7] was 0.03 µM; in [8], 0.044 µM; in data set [11], 0.074 µM; in data set [12] (read-out: HER2 degradation EC50, 6 h) it was 0.011 µM; in data set [14] it was 0.644 µM; in [15], 0.213 µM. Also, the cRaf maximal degradation in [9] is recorded as ≤ 42%. In data set [10], the “time after which mEGFR protein degradation was observed” value came to 2 h. Moreover, the “time of re-emergence of mEGFR protein expression” value in [10] is on record as 24 h. For the same compound, the HER2 degraded in data set [12] (30 nM IPI-504, 6 h) was > 90%.

As for `C=CCNC1=C2C[C@@H](C)C[C@H](OC)[C@H](O)[C@@H](C)/C=C(\C)[C@H](OC(N)=O)[C@@H](OC)/C=C\C=C(/C)C(=O)NC(=CC1=O)C2=O` [17-AAG, 17-allylamino-17-demethoxygeldanamycin], the “dissociation t½” value in [17] (4 °C) was determined as 1680 min. The results for the dissociation half-life in [17] (37 °C) and in data set [19] were 8 min and 36 h, respectively. For the same compound, in [18] (10 μM 17-AAG at 4 °C), the “rate of dissociation slower than rate of association” value is ~100 fold. Also, the “time at which drug binding reached equilibrium” value in data set [18] (4 °C, 10 μM 17-AAG) is given as ≤ 40 min; in [20], ≤ 130 min. In addition, the “association t½” value in data set [18] (4 °C, 10 μM 17-AAG, 100 nM Hsp90) amounted to 6 min; in data set [20] (∼100 nM Hsp90 in lysate) it was 19 min.

The values above are taken from publication PMC3000965 (The Journal of Biological Chemistry, 2010).
